For series [1], the target named is T1, Macrophage colony-stimulating factor 1 receptor (Mus musculus) (UniProt P09581).
T1 sequence (whole entry): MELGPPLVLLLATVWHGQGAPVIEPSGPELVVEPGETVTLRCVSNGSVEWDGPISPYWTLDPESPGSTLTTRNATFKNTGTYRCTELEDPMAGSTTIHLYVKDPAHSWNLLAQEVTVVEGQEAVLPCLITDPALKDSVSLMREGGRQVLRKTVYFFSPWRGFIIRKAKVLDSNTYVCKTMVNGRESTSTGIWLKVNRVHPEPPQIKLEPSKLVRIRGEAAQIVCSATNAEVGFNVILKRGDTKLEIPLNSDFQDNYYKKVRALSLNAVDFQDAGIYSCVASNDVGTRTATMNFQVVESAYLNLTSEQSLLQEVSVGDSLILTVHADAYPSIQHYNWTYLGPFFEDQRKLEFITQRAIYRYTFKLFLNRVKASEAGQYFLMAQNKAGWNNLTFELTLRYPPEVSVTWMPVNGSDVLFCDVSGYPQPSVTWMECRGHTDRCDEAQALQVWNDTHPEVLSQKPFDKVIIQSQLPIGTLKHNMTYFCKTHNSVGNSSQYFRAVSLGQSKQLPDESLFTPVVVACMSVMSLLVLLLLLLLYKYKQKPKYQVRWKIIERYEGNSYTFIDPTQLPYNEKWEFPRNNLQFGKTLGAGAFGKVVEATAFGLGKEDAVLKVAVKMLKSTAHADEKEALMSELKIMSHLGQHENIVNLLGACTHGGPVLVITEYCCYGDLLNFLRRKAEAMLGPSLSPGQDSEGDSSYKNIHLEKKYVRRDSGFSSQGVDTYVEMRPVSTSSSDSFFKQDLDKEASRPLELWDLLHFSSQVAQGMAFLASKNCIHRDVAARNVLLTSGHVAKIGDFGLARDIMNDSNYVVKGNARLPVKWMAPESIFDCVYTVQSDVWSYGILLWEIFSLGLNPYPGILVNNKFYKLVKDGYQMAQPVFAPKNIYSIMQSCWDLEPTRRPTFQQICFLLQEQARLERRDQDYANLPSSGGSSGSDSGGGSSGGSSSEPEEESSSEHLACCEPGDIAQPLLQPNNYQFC
As to the kind of experiment: In vivo inhibition of CSF1R in wildtype mouse assessed as iron reactivity by measuring hemosiderin intensity of prussian blue staining in thalamus at 1200 ppm administered as rodent chow starting from 1.5 months and measured after 4 months by confocal microscopic analysis (reference value: 0.1 to 2.451 a.u.). The series is classed as functional. The settings on record: route po, time 2.5 months. The essentials:
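Wild-type or 5xFAD mice fed PLX5622 (1200 ppm) in AIN-76A chow from 1.5 months of age, examined in 4- and 7-month-old cohorts. Brain sections stained with a Prussian blue kit per kit instructions to detect iron deposits (microbleeds).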

Series [2] is described as follows: Toxicity in wildtype mouse assessed as proportion of time spent freezing at 1200 ppm administered as rodent chow for 10 to 24 weeks by […] (reference value: 0.10 to 0.53). The settings on record: in vivo, po, time 10-24 weeks.
The subject of series [3] is Mus musculus. The series can be described thus: Prevention of Fcrls gene upregulation in 5XFAD mouse hippocampus at 1200 ppm administered as rodent chow starting from 1.5 months and measured after 7 months by Nanostring analysis. The series is classed as functional, tissue-based. The settings on record: route po, time 5.5 months.
The nature of series [4]: Effect on Itgax gene expression in wild type mouse hippocampus at 1200 ppm administered as rodent chow starting from 1.5 months and measured after 7 months by RNA-Seq analysis (reference value: 0.057 to 0.109 RPKM). The settings on record: route po, time 5.5 months, 4015 h. The series is classed as functional.
Series [5] concerns the target Serine/threonine-protein kinase Sgk1 (Homo sapiens, UniProt O00141). The series can be described thus: Inhibition of SGK (unknown origin).
For series [6], the target named is Dual specificity tyrosine-phosphorylation-regulated kinase 3 (Homo sapiens, UniProt O43781). As to the kind of experiment: Inhibition of DYRK3 (unknown origin).
In series [7] the target is G protein-coupled receptor kinase 4 (Homo sapiens, UniProt P32298). The series can be described thus: Inhibition of GRK4 (unknown origin).
The target in series [8] is Protein kinase C theta type (Homo sapiens, UniProt Q04759). The series can be described thus: Inhibition of PRKCQ (unknown origin).
Series [9] addresses Tyrosine-protein kinase Fer (Homo sapiens, UniProt P16591). The series can be described thus: Inhibition of FER (unknown origin).
Series [10] can be described thus: Half-life in male rat at 1.13 mg/kg, iv administered as single dose. The series is classed as ADME, organism-based. The settings on record: in vivo.
Series [11] is described as follows: Effect on Ctsz gene expression in 5XFAD mouse thalamus at 1200 ppm administered as rodent chow starting from 1.5 months and measured after 7 months by RNA-Seq analysis (reference value: 23.715 to 34.765 RPKM). In kind it is functional. The settings on record: route po, time 5.5 months, 4015 h.
The test system of series [12] is Mus musculus. The series can be described thus: Antialzheimer activity in 5XFAD mouse assessed as amyloidbeta42 level in detergent soluble cortex fraction measured per microgram protein at 1200 ppm administered as rodent chow starting from 1.5 months and measured after 4 months by ELISA (reference value: 0 to 0.063 pg). The settings on record: route po, time 2.5 months, 1825 h. In kind it is functional. Put shortly:
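PLX5622 at 1200 ppm in chow given to 5xFAD mice from 1.5 months to 4 or 7 months of age; cortex and thalamus homogenized in TPER (detergent-soluble), pellets re-homogenized in 70% formic acid and spun 100,000 g, 1 h, 4 °C (insoluble); protein by Bradford/Lowry; Aβ species measured by Meso Scale electrochemiluminescence immunoassay, normalized to protein; n = 7–8 per group at 7 months.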
For orientation: ELISA stands for enzyme-linked immunosorbent assay.

In series [13] the target is Beta-adrenergic receptor kinase 1 (Homo sapiens, UniProt P25098). As to the kind of experiment: Inhibition of ADRBK1 (unknown origin).
Series [14] in a line: Effect on Siglech gene expression in 5XFAD mouse cortex at 1200 ppm administered as rodent chow starting from 1.5 months and measured after 7 months by RNA-Seq analysis (reference value: 5.048 to 7.930 RPKM). The series is classed as functional. The settings on record: route po, time 5.5 months, 4015 h.
Series [15] has as its system Mus musculus. As to the kind of experiment: Antialzheimer activity in 5XFAD mouse assessed as number of Iba positive cells per FOV in microglia at 1200 ppm administered as rodent chow for 3 days by DAPI staining based immunolabeling analysis (reference value: 119 to 154). In kind it is functional. The settings on record: route po, time 3 day.
The nature of series [16]: Effect on Ctsd gene expression in wild type mouse hippocampus at 1200 ppm administered as rodent chow starting from 1.5 months and measured after 7 months by RNA-Seq analysis (reference value: 111.753 to 176.402 RPKM). In kind it is functional. The settings on record: route po, time 5.5 months, 4015 h.
Series [17] concerns Mus musculus. The series can be described thus: Antialzheimer activity in 5XFAD mouse assessed as number of Thio-S positive plaques per FOV in thalamus at 1200 ppm administered as rodent chow starting from 1.5 months and measured after 7 months by Thio-S staining based confocal microscopic analysis (reference value: 97 to 282). The settings on record: route po, time 5.5 months, 4015 h. The series is classed as functional.

Series [18] addresses T1, Macrophage colony-stimulating factor 1 receptor (Mus musculus). As to the kind of experiment: In vivo inhibition of CSF1R in wildtype mouse assessed as number of GFAP positive cell per FOV in […] cortex at 1200 ppm administered as rodent chow for 10 to 24 weeks by immunolabelling based confocal microscopic analysis (reference value: 17 to 92). In kind it is functional. The settings on record: route po, time 10-24 weeks.

Series [19] deals with Hepatocyte growth factor receptor (Homo sapiens, UniProt P08581). The series can be described thus: Inhibition of MET (unknown origin).
The target of series [20] is T1, Macrophage colony-stimulating factor 1 receptor (Mus musculus). As to the kind of experiment: In vivo inhibition of CSF1R in wildtype mouse assessed as microglial elimination in cortex at 1200 ppm administered as rodent chow for 10 weeks by […] based confocal microscopic analysis relative to control. The arrangement: scale not given: the % may be the effect or the level left. The settings on record: route po. The series is classed as functional.

The structures appear in SMILES notation. The source made the active and inactive calls.

Sequence of G protein-coupled receptor kinase 4 (P32298 whole entry): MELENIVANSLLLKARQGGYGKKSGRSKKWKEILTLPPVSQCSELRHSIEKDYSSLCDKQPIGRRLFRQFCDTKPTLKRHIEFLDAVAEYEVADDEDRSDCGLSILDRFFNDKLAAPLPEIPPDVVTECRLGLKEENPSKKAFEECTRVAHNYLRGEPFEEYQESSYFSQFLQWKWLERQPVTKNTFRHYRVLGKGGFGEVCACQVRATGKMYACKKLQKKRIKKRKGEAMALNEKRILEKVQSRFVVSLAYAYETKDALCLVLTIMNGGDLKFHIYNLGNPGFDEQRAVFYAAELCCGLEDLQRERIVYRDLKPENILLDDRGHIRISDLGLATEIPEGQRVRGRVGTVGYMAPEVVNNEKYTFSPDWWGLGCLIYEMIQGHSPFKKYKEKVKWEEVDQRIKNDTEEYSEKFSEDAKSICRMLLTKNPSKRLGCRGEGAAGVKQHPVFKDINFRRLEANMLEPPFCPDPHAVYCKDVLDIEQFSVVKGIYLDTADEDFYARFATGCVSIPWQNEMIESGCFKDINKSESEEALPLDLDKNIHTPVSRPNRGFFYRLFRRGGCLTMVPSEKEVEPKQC
Sequence of Tyrosine-protein kinase Fer (P16591 whole entry): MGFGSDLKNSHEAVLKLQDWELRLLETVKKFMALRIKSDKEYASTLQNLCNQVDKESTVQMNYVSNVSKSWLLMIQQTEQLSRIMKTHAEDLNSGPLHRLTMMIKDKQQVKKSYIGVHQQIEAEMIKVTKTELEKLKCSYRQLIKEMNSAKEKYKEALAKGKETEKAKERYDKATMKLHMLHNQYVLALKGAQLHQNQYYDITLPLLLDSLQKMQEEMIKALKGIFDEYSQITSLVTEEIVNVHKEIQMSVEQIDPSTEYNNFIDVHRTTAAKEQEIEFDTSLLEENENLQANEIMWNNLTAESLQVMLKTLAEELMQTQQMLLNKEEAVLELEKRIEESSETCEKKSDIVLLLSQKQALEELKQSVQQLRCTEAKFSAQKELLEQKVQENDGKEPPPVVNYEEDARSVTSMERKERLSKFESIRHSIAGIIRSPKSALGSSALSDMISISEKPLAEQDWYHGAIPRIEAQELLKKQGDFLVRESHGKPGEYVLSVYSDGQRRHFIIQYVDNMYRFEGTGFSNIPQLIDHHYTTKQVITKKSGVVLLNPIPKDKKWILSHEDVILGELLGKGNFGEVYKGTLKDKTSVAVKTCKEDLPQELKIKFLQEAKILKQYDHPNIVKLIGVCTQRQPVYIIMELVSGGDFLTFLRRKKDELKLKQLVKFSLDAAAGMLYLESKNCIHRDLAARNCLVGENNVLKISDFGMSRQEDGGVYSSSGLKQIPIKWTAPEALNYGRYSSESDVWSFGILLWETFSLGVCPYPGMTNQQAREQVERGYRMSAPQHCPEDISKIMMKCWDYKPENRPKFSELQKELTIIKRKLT
Sequence of Dual specificity tyrosine-phosphorylation-regulated kinase 3 (O43781 whole entry): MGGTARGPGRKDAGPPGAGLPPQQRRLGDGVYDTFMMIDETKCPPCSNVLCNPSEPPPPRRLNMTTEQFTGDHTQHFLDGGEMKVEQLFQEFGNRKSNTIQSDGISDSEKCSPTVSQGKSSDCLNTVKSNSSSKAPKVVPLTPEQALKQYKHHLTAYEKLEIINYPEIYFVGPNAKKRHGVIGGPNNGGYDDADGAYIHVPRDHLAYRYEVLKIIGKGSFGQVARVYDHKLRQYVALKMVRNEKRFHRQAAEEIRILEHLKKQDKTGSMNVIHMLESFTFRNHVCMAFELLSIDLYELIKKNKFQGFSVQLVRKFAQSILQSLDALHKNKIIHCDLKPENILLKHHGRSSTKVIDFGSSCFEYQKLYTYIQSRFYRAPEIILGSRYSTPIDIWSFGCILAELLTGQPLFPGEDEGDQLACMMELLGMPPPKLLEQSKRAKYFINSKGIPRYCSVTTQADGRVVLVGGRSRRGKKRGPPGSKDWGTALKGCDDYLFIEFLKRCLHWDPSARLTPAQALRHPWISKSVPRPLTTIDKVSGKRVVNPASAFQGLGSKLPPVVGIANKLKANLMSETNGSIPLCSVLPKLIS
Sequence of Beta-adrenergic receptor kinase 1 (P25098 whole entry): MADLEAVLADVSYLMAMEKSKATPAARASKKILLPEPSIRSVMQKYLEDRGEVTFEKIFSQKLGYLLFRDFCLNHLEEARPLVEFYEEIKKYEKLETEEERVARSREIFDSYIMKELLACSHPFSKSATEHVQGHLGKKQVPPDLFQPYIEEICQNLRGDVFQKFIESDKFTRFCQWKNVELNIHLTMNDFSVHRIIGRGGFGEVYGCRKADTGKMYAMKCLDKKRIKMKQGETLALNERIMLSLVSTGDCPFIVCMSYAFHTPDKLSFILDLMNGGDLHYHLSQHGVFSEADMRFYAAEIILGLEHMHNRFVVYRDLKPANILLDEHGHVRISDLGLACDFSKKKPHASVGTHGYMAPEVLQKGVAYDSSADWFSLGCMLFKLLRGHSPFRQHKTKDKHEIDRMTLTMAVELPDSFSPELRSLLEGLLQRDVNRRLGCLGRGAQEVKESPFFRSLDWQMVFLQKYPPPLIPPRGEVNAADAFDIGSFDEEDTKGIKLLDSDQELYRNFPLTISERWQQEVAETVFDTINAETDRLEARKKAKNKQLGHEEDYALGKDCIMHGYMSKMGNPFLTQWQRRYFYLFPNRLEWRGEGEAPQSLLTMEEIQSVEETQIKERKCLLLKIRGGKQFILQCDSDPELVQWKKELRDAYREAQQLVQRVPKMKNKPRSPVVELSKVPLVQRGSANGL
Sequence of Hepatocyte growth factor receptor (P08581 whole entry): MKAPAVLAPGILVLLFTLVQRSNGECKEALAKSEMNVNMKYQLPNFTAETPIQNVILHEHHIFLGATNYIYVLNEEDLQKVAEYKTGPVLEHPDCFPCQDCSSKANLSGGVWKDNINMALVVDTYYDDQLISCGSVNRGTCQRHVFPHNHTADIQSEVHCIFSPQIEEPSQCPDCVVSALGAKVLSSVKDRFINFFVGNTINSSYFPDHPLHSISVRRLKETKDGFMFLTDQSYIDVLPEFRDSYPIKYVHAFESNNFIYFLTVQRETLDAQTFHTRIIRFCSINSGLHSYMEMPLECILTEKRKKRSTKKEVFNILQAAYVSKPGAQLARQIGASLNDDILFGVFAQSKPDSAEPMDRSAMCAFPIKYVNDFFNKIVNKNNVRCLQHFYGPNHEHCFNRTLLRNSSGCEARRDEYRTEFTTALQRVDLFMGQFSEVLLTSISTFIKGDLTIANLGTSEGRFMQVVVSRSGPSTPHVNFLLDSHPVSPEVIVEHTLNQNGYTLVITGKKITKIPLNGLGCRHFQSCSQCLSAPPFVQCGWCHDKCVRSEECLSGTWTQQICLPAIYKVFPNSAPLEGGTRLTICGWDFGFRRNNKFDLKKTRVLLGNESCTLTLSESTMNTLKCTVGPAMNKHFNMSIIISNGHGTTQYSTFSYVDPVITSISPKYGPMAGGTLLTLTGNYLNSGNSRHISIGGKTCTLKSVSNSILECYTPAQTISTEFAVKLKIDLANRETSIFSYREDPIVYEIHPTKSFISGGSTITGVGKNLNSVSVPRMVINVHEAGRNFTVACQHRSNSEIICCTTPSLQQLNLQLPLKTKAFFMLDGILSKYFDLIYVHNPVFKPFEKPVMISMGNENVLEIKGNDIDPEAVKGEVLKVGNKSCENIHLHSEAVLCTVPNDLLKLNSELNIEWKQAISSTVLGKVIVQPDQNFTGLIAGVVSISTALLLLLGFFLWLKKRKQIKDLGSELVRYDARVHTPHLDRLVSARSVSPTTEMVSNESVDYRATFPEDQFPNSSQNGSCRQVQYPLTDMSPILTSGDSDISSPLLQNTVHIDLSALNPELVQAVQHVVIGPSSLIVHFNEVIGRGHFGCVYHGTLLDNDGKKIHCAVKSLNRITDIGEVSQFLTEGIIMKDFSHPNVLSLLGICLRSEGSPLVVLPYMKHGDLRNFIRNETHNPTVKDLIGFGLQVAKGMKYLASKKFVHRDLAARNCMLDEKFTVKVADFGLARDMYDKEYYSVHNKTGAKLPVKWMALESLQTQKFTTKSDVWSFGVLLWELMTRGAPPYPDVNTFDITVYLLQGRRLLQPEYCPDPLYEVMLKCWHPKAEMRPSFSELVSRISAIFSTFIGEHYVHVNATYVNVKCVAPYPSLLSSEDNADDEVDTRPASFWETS
Sequence of Protein kinase C theta type (Q04759 whole entry): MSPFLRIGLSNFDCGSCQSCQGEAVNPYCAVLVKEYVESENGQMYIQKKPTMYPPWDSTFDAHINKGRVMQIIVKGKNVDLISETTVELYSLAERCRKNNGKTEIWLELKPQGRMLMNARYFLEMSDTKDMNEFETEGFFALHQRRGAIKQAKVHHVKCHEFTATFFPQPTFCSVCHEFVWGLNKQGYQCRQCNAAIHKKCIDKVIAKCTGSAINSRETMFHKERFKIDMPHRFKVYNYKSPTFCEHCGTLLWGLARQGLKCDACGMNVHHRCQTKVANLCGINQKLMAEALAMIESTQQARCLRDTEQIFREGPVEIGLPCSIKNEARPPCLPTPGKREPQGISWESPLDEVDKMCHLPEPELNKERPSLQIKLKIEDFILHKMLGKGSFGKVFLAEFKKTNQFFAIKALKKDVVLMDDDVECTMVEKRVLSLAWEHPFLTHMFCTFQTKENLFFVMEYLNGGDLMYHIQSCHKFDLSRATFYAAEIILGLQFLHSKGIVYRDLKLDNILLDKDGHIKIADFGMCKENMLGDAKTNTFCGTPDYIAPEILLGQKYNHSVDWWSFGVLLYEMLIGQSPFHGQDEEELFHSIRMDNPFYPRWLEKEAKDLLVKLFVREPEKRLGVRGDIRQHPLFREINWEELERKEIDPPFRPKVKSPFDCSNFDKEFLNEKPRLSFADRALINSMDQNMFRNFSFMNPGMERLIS

Broadly, the IC50 is the concentration that gives 50% inhibition. Usually half-life stands for the time needed for the level to fall by half in the phase considered. Consider `COc1ncc(F)cc1CNc1ccc(Cc2c[nH]c3ncc(C)cc23)c(F)n1` [PLX-5622], for which the Flu intensity in [1] stood at 0.273 a.u. The Activity in series [2] came to 0.13; in series [4], 0 RPKM; in series [11], 13.618 RPKM; with Mus musculus [12], 0.006 pg; in series [14], 0.14 RPKM; in the series on Mus musculus [15], 1. In addition, the Activity in series [16] is 89.626 RPKM; with Mus musculus [17] it was 45; in series [18] it was 7; in [20], over 99%. Also, the outcome in the series with Mus musculus [3] was Active. The IC50 in series [5], in series [6], in series [7], in [8], in series [9] and in series [13] was over 1000 nM each time. In series [19], this compound showed a half-maximal inhibitory concentration (IC50) of over 1000 nM. Further, in series [10], the half-life was 2.3 h.

For the origin of these results see ChEMBL document CHEMBL5649170, “Sustained microglial depletion with CSF1R inhibitor impairs parenchymal plaque development in an Alzheimer's disease model” (Nat Commun, 2019).
